We go through 28 molecules from ChEMBL document CHEMBL4004822, “Thienopyrimidinone Based Sirtuin-2 (SIRT2)-Selective Inhibitors Bind in the Ligand Induced Selectivity Pocket” (J Med Chem, 2017).

For assay [1], the target named is T1, NAD-dependent protein deacetylase sirtuin-2 (Homo sapiens, UniProt Q8IXJ6).
T1 sequence (Q8IXJ6 whole entry): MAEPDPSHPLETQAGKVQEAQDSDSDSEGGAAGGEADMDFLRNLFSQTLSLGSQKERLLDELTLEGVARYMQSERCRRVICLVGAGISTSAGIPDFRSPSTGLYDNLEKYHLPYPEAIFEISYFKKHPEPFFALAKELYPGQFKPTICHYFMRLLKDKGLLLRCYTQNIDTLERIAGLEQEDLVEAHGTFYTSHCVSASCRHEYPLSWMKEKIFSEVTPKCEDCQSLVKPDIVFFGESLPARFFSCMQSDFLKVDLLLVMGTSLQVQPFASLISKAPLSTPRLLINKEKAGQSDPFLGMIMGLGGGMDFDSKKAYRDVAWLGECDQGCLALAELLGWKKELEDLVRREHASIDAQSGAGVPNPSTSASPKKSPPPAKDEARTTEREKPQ
The assay can be described thus: Inhibition of recombinant human C-terminal His-tagged SIRT2 (50 to 389 end residues) expressed in Escherichia coli using p53 derived (379 to 382 residues) fluorogenic peptide substrate RHKK(Ac)-AMC preincubated for 10 mins followed by substrate addition in presence of NAD+ by fluorescence assay. The gist of the method: (§1)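 Two-step fluorogenic assay with p53 379–382 RHKK(Ac)-AMC. Compound (from 10 mM DMSO stock) preincubated ~10 min with human SIRT before substrate addition. Developer then releases fluorophore, read at ex 360/em 460 nm.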

Assay [2] addresses T2, NAD-dependent protein deacetylase sirtuin-2 (Homo sapiens) (UniProt Q8IXJ6).
T2 sequence (whole entry): T1 sequence (Q8IXJ6 whole entry)
The assay can be described thus: Inhibition of recombinant human C-terminal His-tagged SIRT2 (50 to 389 end residues) expressed in Escherichia coli at 10 uM using p53 derived (379 to 382 residues) fluorogenic peptide substrate RHKK(Ac)-AMC preincubated for 10 mins followed by substrate addition in presence of NAD+ by fluorescence assay relative to control. An outline of the steps:
as §1

The term IC50 denotes the concentration that inhibits the measured activity by half. A word on the inhibition: it is the percentage by which the read-out fell short of the control.

SMILES strings stand for the structures.

As to `COc1ccccc1Cn1cnc2sc3c(c2c1=O)CCC(NCc1ccccc1)C3` (stereo not given), the IC50 in assay [1] came out at 10.4 µM. The inhibition in assay [2] is 75%.
The corresponding values for `O=c1c2c3c(sc2ncn1Cc1ccc2ccccc2c1)CC(NCc1ccccn1)CC3` (stereo not given) are 8.67 µM and 81%.
The corresponding values for `COc1ccc2ccccc2c1Cn1cnc2sc3c(c2c1=O)CCC(NCc1cccc(F)c1)C3` (stereo not given) are 4.07 µM and 73%.
The corresponding values for `COc1ccc(Cn2cnc3sc4c(c3c2=O)CCC(NC2CCOCC2)C4)c2ccccc12` (stereo not given) are 5.06 µM and 81%.
In the case of `COc1ccc(CNC2CCc3c(sc4ncn(Cc5cccc6ccccc56)c(=O)c34)C2)cn1` (stereo not given), in assay [1], the IC50 is 7.59 µM. The inhibition in assay [2] turned out to be 75%.
Taken in the same sequence, the figures for `O=c1c2c3c(sc2ncn1Cc1cccc2cccnc12)CC(NC1CCc2ccccc21)CC3` (stereo not given) were 3.09 µM and 91%.
The corresponding values for `COc1ccc(CNC2CCc3c(sc4ncn(Cc5cccc6cccnc56)c(=O)c34)C2)cn1` (stereo not given) are 2.65 µM and 90%.
The corresponding values for `COc1ccc(CNC2CCc3c(sc4ncn(Cc5cccc6ccccc56)c(=O)c34)C2)cc1` (stereo not given) are 3.2 µM and 78%.
Take `COc1ccc2ccccc2c1Cn1cnc2sc3c(c2c1=O)CCC(NC1CCOCC1)C3` (stereo not given): in assay [1], the IC50 was determined as 1.11 µM. Also, in assay [2], the inhibition is 96%.
Taken in the same sequence, the figures for `O=c1c2c3c(sc2ncn1Cc1cccc(-c2ccccc2)c1)CC(NC1CCCC1)CC3` (stereo not given) were 1.52 µM and 98%.
Turning to `COc1ccc2ccccc2c1Cn1cnc2sc3c(c2c1=O)CCC(NCC1CCCO1)C3` (stereo not given), the IC50 in assay [1] came out at 1.9 µM. Further, the inhibition in assay [2] is 90%.
Consider `COc1ccc2ccccc2c1Cn1cnc2sc3c(c2c1=O)CCC(NCc1ccco1)C3` (stereo not given), for which the IC50 in assay [1] amounted to 5.24 µM. In addition, the inhibition in assay [2] amounted to 78%.
The corresponding values for `O=c1c2c3c(sc2ncn1Cc1cccc2cccnc12)CC(NCc1ccccc1)CC3` (stereo not given) are 2.5 µM and 93%.
Taken in the same sequence, the figures for `O=c1c2c3c(sc2ncn1Cc1ccc2ccccc2c1)CC(NCc1ccccc1)CC3` (stereo not given) were 5.45 µM and 71%.
Consider `O=c1c2c3c(sc2ncn1Cc1cccc(-c2ccccc2)c1)CC(NCC1CCOC1)CC3` (stereo not given), for which the half-inhibitory concentration (IC50) in assay [1] turned out to be 2.58 µM. The inhibition in assay [2] was found to be 91%.
The corresponding values for `COc1ccc2ccccc2c1Cn1cnc2sc3c(c2c1=O)CCC(NCc1c(C)nn(C)c1C)C3` (stereo not given) are 5.11 µM and 94%.
The corresponding values for `O=c1c2c3c(sc2ncn1Cc1ccc2ccccc2c1)CC(NCC1CCCCC1)CC3` (stereo not given) are 5.53 µM and 87%.
As for `COc1ccc2ccccc2c1Cn1cnc2sc3c(c2c1=O)CCC(NCc1ccccc1)C3` (stereo not given), in assay [1], the IC50 stood at 21.1 µM.
Same read-out and setting: to `COc1cccc(CNC2CCc3c(sc4ncn(Cc5c(OC)ccc6ccccc56)c(=O)c34)C2)c1` (stereo not given) belongs 1.9 µM.
For the molecule `O=c1c2c3c(sc2ncn1Cc1cccc2ccccc12)CC(NCc1ccccc1Cl)CC3` (stereo not given), the inhibition in assay [2] was 46%.
On to `O=c1c2c3c(sc2ncn1Cc1ccc2ccccc2c1)CC(NCc1ccc(Cl)cc1)CC3` (stereo not given), for which the inhibition in assay [2] is 49%.
On the same count and under the same terms, to `O=c1c2c3c(sc2ncn1Cc1cccc2ccccc12)CC(Nc1ccc(F)cc1)CC3` (stereo not given) belongs 50%; to `COc1ccc2ccccc2c1Cn1cnc2sc(CCN(C)C)c(C)c2c1=O`, 30%.
Same read-out and setting: to `O=c1c2c3c(sc2ncn1Cc1cccc2cccnc12)CC(NCCN1CCCC1)CC3` (stereo not given) belongs 29%; to `O=c1c2c3c(sc2ncn1Cc1cccc2ccccc12)CC(NCc1cccc(Cl)c1)CC3` (stereo not given), 60%; to `COc1ccc2ccccc2c1Cn1cnc2sc3c(c2c1=O)CCC(Nc1cccc(C)c1)C3` (stereo not given), 27%.
Same read-out and setting: to `O=c1c2c3c(sc2ncn1Cc1cccc(-c2ccccc2)c1)CC(Nc1ccc(F)cc1)CC3` (stereo not given) belongs 52%; to `COc1cccc(NC2CCc3c(sc4ncn(Cc5ccc6ccccc6c5)c(=O)c34)C2)c1` (stereo not given), 37%.
